Screening results (PubChem)
CHRM4 antagonist: CHRM4 antagonism in calcium assay | CHO-hM4 cells, ACh EC80, Fluo-8 calcium fluorescence | inhibition, % at 3 µM | hit rate 0.73% among 360,000 | AID 624125;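 active means inhibition above its plate's cutoff, the mean inhibition of sample wells plus 3 SD, cut at about 27% in these data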;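 further: 0% = acetylcholine EC80 with DMSO and 100% = DMSO without agonist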
M4 PAM: potentiates acetylcholine response at human M4 receptor. AID 624126. CHO-K1 hM4/Gqi5, Fluo-8 calcium fluorescence, ACh EC20; 0% = ACh EC20, 100% = maximal ACh. activation, % at 3 µM. hit rate 0.4% among 360,000. P08173;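 active means activation above its plate's cutoff, the mean activation of sample wells plus 3 SD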
M5 antag: CHRM5 antagonism in calcium assay; hit rate 0.59% among 360,000; inhibition, % at 3 µM; CHO-hM5 cells, Fluo-8 calcium fluorescence, ACh EC80;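 active means inhibition above a per-plate cutoff, the mean of that plate's test compounds plus 3 SD, cut at about 27% in these data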;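 further: 0% = acetylcholine EC80 with DMSO and 100% = DMSO without agonist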
Target sequence (P08912 whole entry, looked up): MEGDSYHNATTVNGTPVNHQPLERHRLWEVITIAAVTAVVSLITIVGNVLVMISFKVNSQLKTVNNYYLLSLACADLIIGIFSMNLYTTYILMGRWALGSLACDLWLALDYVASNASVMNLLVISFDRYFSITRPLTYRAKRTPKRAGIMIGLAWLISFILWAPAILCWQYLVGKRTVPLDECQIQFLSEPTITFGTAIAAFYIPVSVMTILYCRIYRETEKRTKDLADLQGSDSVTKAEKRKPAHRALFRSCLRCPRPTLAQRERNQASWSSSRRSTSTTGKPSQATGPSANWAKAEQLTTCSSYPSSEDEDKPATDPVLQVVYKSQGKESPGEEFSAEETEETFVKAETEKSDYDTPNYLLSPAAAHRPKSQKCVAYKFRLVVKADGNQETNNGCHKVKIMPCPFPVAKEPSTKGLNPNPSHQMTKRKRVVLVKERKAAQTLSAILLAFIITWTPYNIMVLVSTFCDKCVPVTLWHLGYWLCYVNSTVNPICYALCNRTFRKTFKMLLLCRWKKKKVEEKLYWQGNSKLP
CHRM4 agonist: CHRM4 agonism in calcium assay. CHO-K1 hM4/Gqi5, Fluo-8 calcium fluorescence; vehicle 0%, full acetylcholine response 100%. hit rate 0.14% among 360,000. P08173. AID 624127. activation, % at 3 µM;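 active means activation above the run mean over all test wells plus 3 SD, cut at about 32% in these data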;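 further: peak over basal fluorescence ratio per well then scaled between controls; 0% = DMSO wells and 100% = acetylcholine at EC100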
CHRM5 PAM: CHRM5 positive allosteric modulation | P08912 | hit rate 0.3% among 360,000 | CHO-K1 hM5, Fluo-8 calcium, ACh EC20 PAM; 0% = ACh EC20, 100% = ACh EC100 | activation, % at 3 µM | AID 624038;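 active means activation above the run cutoff, the mean activation of all test compounds plus 3 SD, cut at about 18% in these data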
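System – CHO-K1 hM5 cells · Compound – 3 µM, single dose · Incubation – compound preincubation 140 s before EC20 acetylcholine addition · Technique – Fluo-8 calcium fluorescence · Measure – Max/basal fluorescence ratio as % of EC20–EC100 ACh window · Benchmarks – low control EC20 acetylcholine (0%), high control EC100 acetylcholine (100%) · Replication – singlicate, one well per test compound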
M5 ag: agonists of human muscarinic M5 receptor (CHRM5); hit rate 0.19% among 360,000; CHO-K1 hM5 cells, Fluo-8 calcium fluorescence; 0% DMSO wells, 100% maximal acetylcholine response; P08912; activation, % at 3 µM;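 active means activation above the run's mean over test compounds plus 3 SD, cut at about 23% in these data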;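 further: signal is peak over basal fluorescence ratio across the kinetic read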
* hit, by the source's call. Sampled rows, rich in hits. Any-hit rate of the full collection: about 1.8%.

For COC(=O)c1ccc(N2CCOCC2)c(NC(=O)Nc2cccc(OC)c2)c1 the results were CHRM4 antagonist 0, M4 PAM -5, M5 antag 3, CHRM4 agonist 3, CHRM5 PAM -7 and M5 ag 1.
For COc1ccc2c(c1)cc1c(=O)n(CC(=O)NC(C)CCc3ccccc3)nc(C)n12 (stereo not given) the results were CHRM4 antagonist -14, M4 PAM 15*, M5 antag -11, CHRM4 agonist 1, CHRM5 PAM 6 and M5 ag -4.
Cc1cccc(C)c1NC(=O)C1(C)CSCC(=O)N1Cc1cccs1 (stereo not given) was read as CHRM4 antagonist 5, M4 PAM 1, M5 antag -5, CHRM4 agonist 0, CHRM5 PAM 1 and M5 ag -1.
Screening Cc1ccc(NS(=O)(=O)c2ccc(OCC(=O)Nc3cccc([N+](=O)[O-])c3)c(C)c2)cc1 returned CHRM4 antagonist 30*, M4 PAM -28, M5 antag 9, CHRM4 agonist 4, CHRM5 PAM -8 and M5 ag -5.
`COc1cc(C=O)ccc1OCC(=O)N1CCCC1` gave CHRM4 antagonist -1, M4 PAM 5, M5 antag -18, CHRM4 agonist 2, CHRM5 PAM 20* and M5 ag -1.
For COc1cc(NC(=S)NCCN2CCOCC2)cc(OC)c1 the results were CHRM4 antagonist -9, M4 PAM 23*, M5 antag -2, CHRM4 agonist 0, CHRM5 PAM 6 and M5 ag -1.
Screening CC(=O)N1CCCC(C)(C(=O)N(C)Cc2cccc3ccccc23)C1 (stereo not given) returned CHRM4 antagonist -6, M4 PAM 4, M5 antag 4, CHRM4 agonist 3, CHRM5 PAM -3 and M5 ag 0.
For CCC(Sc1nc2c(cnn2-c2ccc(Cl)cc2)c(=O)[nH]1)C(=O)OC (stereo not given) the results were CHRM4 antagonist 40*, M4 PAM -12, M5 antag 3, CHRM4 agonist -1, CHRM5 PAM 0 and M5 ag -1.
For CC(C)N1CN(c2ccccc2)C(=S)N(c2ccccc2)C1 the results were CHRM4 antagonist -16, M4 PAM 18*, M5 antag -1, CHRM4 agonist 0, CHRM5 PAM 2 and M5 ag 8.
`Cc1onc(-c2ccccc2)c1C(=O)NNC(=S)NC(=O)c1ccc2c(c1)OCO2` gave CHRM4 antagonist 5, M4 PAM -10, M5 antag 13, CHRM4 agonist 70*, CHRM5 PAM -10 and M5 ag 21.
CCCCC(CC)CN=C(N)NC(N)=NCCCCCCN=C(N)NC(N)=NCC(CC)CCCC (stereo not given) was read as CHRM4 antagonist 82*, M4 PAM -21, M5 antag 13, CHRM4 agonist 40*, CHRM5 PAM -18 and M5 ag -2.
CCCn1c(SCC(=O)Nc2ccc(OCC)cc2)nnc1C(C)C was read as CHRM4 antagonist 8, M4 PAM -2, M5 antag -4, CHRM4 agonist 1, CHRM5 PAM 19* and M5 ag -3.
CCC(C)NC(=O)C1CCN(S(=O)(=O)c2cc([N+](=O)[O-])ccc2Cl)CC1 (stereo not given) was read as CHRM4 antagonist -8, M4 PAM -7, M5 antag 10, CHRM4 agonist 2, CHRM5 PAM -7 and M5 ag 0.
CCOC(=O)C1CCCN(C(=S)Nc2ccc(F)cc2)C1 (stereo not given) was read as CHRM4 antagonist -3, M4 PAM 2, M5 antag -3, CHRM4 agonist 7, CHRM5 PAM -12 and M5 ag 23.
CC(Oc1ccc(C(C)(C)C)cc1)c1ccnc2nc(/N=C/N(C)C)nn12 (stereo not given) was read as CHRM4 antagonist 44*, M4 PAM -32, M5 antag 2, CHRM4 agonist 0, CHRM5 PAM -14 and M5 ag -12.
CCOC(=O)C1Oc2ccccc2C(c2ccc(C)cc2)=C1C(=O)OC (stereo not given) was read as CHRM4 antagonist -9, M4 PAM 0, M5 antag -9, CHRM4 agonist -2, CHRM5 PAM 2 and M5 ag -2.
